Screens (PubChem BioAssay)
RBBP9 inh: blocks human serine hydrolase RBBP9 | O75884 | recombinant RBBP9, FP-Rh probe fluorescence polarization | inhibition, % at 7.94 µM | hit rate 0.2% among 220,000 | AID 1515;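 active = inhibition above the campaign mean of all tested compounds plus 3 SD, cut at about 14% in these data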;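 note: plate controls were DMSO wells with RBBP9 for no effect and wells lacking RBBP9 protein for full effect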
Target sequence (O75884 whole entry, looked up): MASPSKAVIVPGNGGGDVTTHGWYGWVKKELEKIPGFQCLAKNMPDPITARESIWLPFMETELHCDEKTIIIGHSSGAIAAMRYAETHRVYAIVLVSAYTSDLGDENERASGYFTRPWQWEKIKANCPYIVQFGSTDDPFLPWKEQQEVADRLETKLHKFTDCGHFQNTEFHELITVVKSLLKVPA
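system = RBBP9 protein | input = RBBP9 at 2.5 µM in dispensed solution, before mixing | measured by = fluorescence polarization (mP), excitation 525 nm, emission 598 nm | incubation = enzyme-compound preincubation 30 min, then probe labeling 45 min, 25 °C | buffer or medium = Tris-NaCl-Pluronic buffer, pH 8.0 | compound = single dose 7.94 µM | also added = FP-Rh probe, 375 nM dispensing solution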
PAD4 FP inh: blocks human protein arginine deiminase 4; recombinant PAD4, RCA probe fluorescence polarization; inhibition, % at 6.36 µM; hit rate 0.41% among 330,000;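 active = percent inhibition above a cutoff equal to the mean of all tested compounds plus 3 SD, cut at about 15% in these data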;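 note: 0% = PAD4 with RCA probe and DMSO and 100% = probe without PAD4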
SIAE inh: blocks human sialic acid acetylesterase. Q9HAT2. SIAE FP-Rh probe binding, fluorescence polarization. inhibition, % at 9.66 µM. hit rate 0.69% among 370,000;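 active = inhibition above a cutoff: mean of compounds within the control limits plus 3 SD of those, cut at about 17% in these data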;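 note: 0% = plate median of compound wells and 100% = probe without SIAE protein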
PRMT1 inh: PRMT1 (human) inhibition, primary screen | hit rate 1.3% among 370,000 | Q99873 | inhibition, % at 2.79 µM | recombinant PRMT1, activity-based probe fluorescence polarization;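 active = inhibition above about 21% made by adding two undisclosed values, limit read from the data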
GSTO1 counter: blocks human GSTO1 in RBBP9 counter-screen | P78417 | recombinant GSTO1, activity-based probe fluorescence polarization | inhibition, % at 5.96 µM | hit rate 1.1% among 300,000;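 active = inhibition above the campaign mean inhibition plus 3 SD, cut at about 35% in these data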;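 note: 0% = GSTO1-1 with DMSO and 100% = wells lacking GSTO1-1 enzyme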
Target sequence (P78417 whole entry, looked up): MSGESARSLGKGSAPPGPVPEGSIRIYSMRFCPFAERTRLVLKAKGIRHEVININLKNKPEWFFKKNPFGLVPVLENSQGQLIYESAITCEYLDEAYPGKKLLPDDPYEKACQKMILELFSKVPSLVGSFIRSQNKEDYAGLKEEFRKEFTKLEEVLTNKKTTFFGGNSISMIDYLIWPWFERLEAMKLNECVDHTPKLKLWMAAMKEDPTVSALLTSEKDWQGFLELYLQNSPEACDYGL
PRMT1 confirm: confirmation of human PRMT1 inhibitors. hit rate 42% among 3,300. shares compounds with PRMT1 inh. recombinant His-PRMT1, activity-based probe fluorescence polarization. inhibition, % at 2.79 µM;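 active = mean inhibition across replicates above the hit cutoff derived for the earlier primary screen, cut at about 22% in these data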
An asterisk follows results filed as active; / = not tested or not shown. Compounds with a hit are over-represented: about 2.7% of the library has one in this group of screens.

SMILES	RBBP9 inh	PAD4 FP inh	SIAE inh	PRMT1 inh	GSTO1 counter	PRMT1 confirm
O=C(NCc1ccc2c(c1)OCO2)c1cccc(C(=O)NCc2ccc3c(c2)OCO3)c1	10	-2	3	3	1	/
Cc1cc(C)c(C(=O)COc2cccnc2[N+](=O)[O-])cc1C	7	-10	12	38*	21	51*
Nc1nc2ccccc2[nH]1	/	/	-3	2	/	/
CCCCCCC(=O)N(O)C1CC(=O)N(c2ccc(Cl)cc2)C1=O (stereo not drawn)	-6	-3	9	51*	-7	84*
CCc1cc(=O)oc2c(C)c(OC(C)C(=O)N3CC[C@@]4(O)CCCC[C@H]4C3)ccc12 (stereo partly drawn)	/	-2	-1	-7	4	/
CCc1oc(C(=O)O)cc1COC	1	1	1	1	-2	/
Cn1cc(P(=S)(N2CCOCC2)N2CCOCC2)cc1P(=O)(N1CCOCC1)N1CCOCC1	-4	3	-4	40*	-7	6
CC1=C(C(=O)Nc2ccccc2)C(c2ccc(C)o2)n2c(s/c(=C/c3ccccc3)c2=O)=N1 (stereo not drawn)	-7	-4	-8	1	3	/
Cc1c(C(=O)NCc2ccco2)oc2ccc(Br)cc12	/	/	10	2	/	/
Clc1ccc(OCc2nn3c(C4CCCCC4)nnc3s2)cc1	0	-6	2	27*	3	1
O=S(=O)(c1ccc(-c2cn3ccccc3n2)cc1)N1CCOCC1	-14	3	0	-2	1	/
Cc1ccc(-c2nc(C3CCN(S(=O)(=O)c4ccc(C(F)(F)F)cc4)CC3)no2)cc1	-8	1	2	0	14	/
O=C(COC(=O)CNC(=O)c1ccccc1F)Nc1ccc2c(c1)OCCO2	-4	3	7	1	-2	/
Cc1ccc(O)c(C(=O)c2cnn(C(=O)Cc3csc(C)n3)c2)c1	-1	-2	2	1	30	/
COc1ccc(C2c3cc(OC)c(OC)cc3CCN2C2CC(=O)N(c3ccccc3)C2=O)cc1OC (stereo not drawn)	-2	-6	-2	42*	2	5
CCOc1cc(C(=O)Nc2cc3c(cc2N2CCCC2)n(C)c(=O)n3C)cc(OCC)c1OCC	/	-5	10	7	-1	/
O=C1C2C3C=CC(C3=C3CCCCC3)C2C(=O)N1Cc1ccccc1 (stereo not drawn)	-5	7	-2	36*	-2	3
CCN1CCN(S(=O)(=O)c2ccc(Cl)c(C(=O)N(C)C(c3ccccc3)c3ccccc3)c2)CC1	/	0	-2	-1	5	/
COc1cc(CN2CCCC(C(=O)c3ccc4c5c(cccc35)CC4)C2)cc(OC)c1O (stereo not drawn)	-3	1	3	28*	33	8
COc1ccccc1NC(=O)CSc1sc2c(O)cc(=O)[nH]c2c1C#N	/	-8	-27	27*	18	16
CCC12OC(=N)C(C#N)(C1C)C(C#N)(C#N)C(c1ccccc1)O2 (stereo not drawn)	-6	3	7	28*	0	30*
CCOC(=O)N1C(=O)C[C@](Sc2ccc(OC)cc2)(C(=O)N2CCN(c3ncccn3)CC2)[C@H]1c1ccc(OC)cc1	/	/	6	41*	/	33*
CCCCCCn1c(-c2cccs2)n[nH]c1=S	-7	-2	2	41*	-7	5
CN(CC(=O)Nc1cccc(F)c1)C(=O)CCSc1ccc(F)cc1	/	-1	-3	-2	4	/
Cc1cccc(NC(=S)NCC23C=CC(O2)C2C(=O)N(c4ccc(Cl)cc4)C(=O)C23)c1 (stereo not drawn)	-8	-1	-3	78*	2	31*
Cc1ccc(N2CC(NC(=O)C(=O)c3c(C)[nH]c4ccccc34)CC2=O)cc1 (stereo not drawn)	/	2	7	1	-2	/
CCOC(=O)c1sc(NC(=O)c2cccc(S(=O)(=O)N3CCc4ccccc43)c2)c(C#N)c1C	8	0	7	1	-9	/
Clc1cccc(Cc2c(-c3ccco3)nc3c4ccccc4ccn23)c1	/	/	-13	25*	/	9
CCOC(=O)CSC1=C(C#N)C(=O)NC(c2ccc(OC)cc2)S1 (stereo not drawn)	-4	-3	-1	35*	6	7
Nc1sc2c(c1C(=O)NCCc1ccccc1)CCC2	-7	-9	6	8	7	/
